From BindingDB's records for doi:10.1021/jm050754u (Abbott Laboratories, 2006)

Target: not listed separately
Experiment: Activity towards mouse FL5.12 cell line transfected with Bcl-XL in presence of gelatin

SMILES	EC50
COc1cc(CCCN2CCOCC2)ccc1-c1ccc(C(=O)NS(=O)(=O)c2ccc(N[C@H](CCCN(C)C)CSc3ccccc3)c([N+](=O)[O-])c2)cc1 [4-((R)-4-Dimethylamino-1-phenylsulfanylmethylbutylamino)-N-[2'-methoxy-4'-(3-morpholin-4-ylpropyl)biphenyl-4-carbonyl]-3-nitrobenzenesulfonamide]	3.01 µM
COc1cc(CCCN2CCOCC2)ccc1-c1ccc(C(=O)NS(=O)(=O)c2ccc(N[C@H](CCN3CCOCC3)CSc3ccccc3)c([N+](=O)[O-])c2)cc1 [N-[2'-methoxy-4'-(3-morpholin-4-ylpropyl)biphenyl-4-carbonyl]-4-((R)-3-morpholin-4-yl-1-phenylsulfanylmethylpropylamino)-3-nitrobenzenesulfonamide]	0.382 µM
CN(C)CCCC[C@H](CSc1ccccc1)Nc1ccc(S(=O)(=O)NC(=O)c2ccc(N3CCC(C)(C)CC3)cc2)cc1[N+](=O)[O-] [4-((R)-5-dimethylamino-1-phenylsulfanylmethylpentylamino)-N-[4-(4,4-dimethylpiperidin-1-yl)benzoyl]-3-nitrobenzenesulfonamide]	1.08 µM
COc1cc(CCCN2CCOCC2)ccc1-c1ccc(C(=O)NS(=O)(=O)c2ccc(N[C@@H](CCN(C)C)CSc3ccccc3)c([N+](=O)[O-])c2)cc1 [4-((S)-3-dimethylamino-1-phenylsulfanylmethylpropylamino)-N-[2'-methoxy-4'-(3-morpholin-4-ylpropyl)biphenyl-4-carbonyl]-3-nitrobenzenesulfonamide]	32.5 µM
COc1cc(CCCN2CCOCC2)ccc1-c1ccc(C(=O)NS(=O)(=O)c2ccc(N[C@H](CCN(C)C)CSc3ccccc3)c([N+](=O)[O-])c2)cc1 [4-((R)-3-dimethylamino-1-phenylsulfanylmethylpropylamino)-N-[2'-methoxy-4'-(3-morpholin-4-ylpropyl)biphenyl-4-carbonyl]-3-nitrobenzenesulfonamide]	0.399 µM
CC1(C)CCN(c2ccc(C(=O)NS(=O)(=O)c3ccc(N[C@@H](CCN4CCOCC4)CSc4ccccc4)c([N+](=O)[O-])c3)cc2)CC1 [N-[4-(4,4-dimethylpiperidin-1-yl)benzoyl]-4-((S)-3-morpholin-4-yl-1-phenylsulfanylmethylpropylamino)-3-nitrobenzenesulfonamide]	4.2 µM
CN(C)CCC[C@H](CSc1ccccc1)Nc1ccc(S(=O)(=O)NC(=O)c2ccc(N3CCC(C)(C)CC3)cc2)cc1[N+](=O)[O-] [4-((R)-4-dimethylamino-1-phenylsulfanylmethylbutylamino)-N-[4-(4,4-dimethylpiperidin-1-yl)benzoyl]-3-nitrobenzenesulfonamide]	2 µM
COc1cc(CCCN2CCOCC2)ccc1-c1ccc(C(=O)NS(=O)(=O)c2ccc(N[C@@H](CSc3ccccc3)CC(=O)N(C)C)c([N+](=O)[O-])c2)cc1 [(R)-3-(4-{[2'-methoxy-4'-(3-morpholin-4-ylpropyl)biphenyl-4-carbonyl]sulfamoyl}-2-nitrophenylamino)-N,N-dimethyl-4-phenylsulfanylbutyramide]	1.28 µM
CC1(C)CCN(c2ccc(C(=O)NS(=O)(=O)c3ccc(N[C@H](CCN4CCOCC4)CSc4ccccc4)c([N+](=O)[O-])c3)cc2)CC1 [N-[4-(4,4-dimethylpiperidin-1-yl)benzoyl]-4-((R)-3-morpholin-4-yl-1-phenylsulfanylmethylpropylamino)-3-nitrobenzenesulfonamide]	0.368 µM
CC1(C)CCN(c2ccc(C(=O)NS(=O)(=O)c3ccc(N[C@H](CCCCN)CSc4ccccc4)c([N+](=O)[O-])c3)cc2)CC1 [4-((R)-5-amino-1-phenylsulfanylmethylpentylamino)-N-[4-(4,4-dimethylpiperidin-1-yl)benzoyl]-3-nitrobenzenesulfonamide]	4.13 µM
COc1cc(CCCN2CCOCC2)ccc1-c1ccc(C(=O)NS(=O)(=O)c2ccc(N[C@H](CCCCN(C)C)CSc3ccccc3)c([N+](=O)[O-])c2)cc1 [4-((R)-5-dimethylamino-1-phenylsulfanylmethylpentylamino)-N-[2'-methoxy-4'-(3-morpholin-4-ylpropyl)biphenyl-4-carbonyl]-3-nitrobenzenesulfonamide]	1.2 µM
CN(C)CC[C@@H](CSc1ccccc1)Nc1ccc(S(=O)(=O)NC(=O)c2ccc(N3CCC(C)(C)CC3)cc2)cc1[N+](=O)[O-] [4-((S)-3-dimethylamino-1-phenylsulfanylmethylpropylamino)--[4-(4,4-dimethylpiperidin-1-yl)benzoyl]-3-nitrobenzenesulfonamide]	9.5 µM
CN(C)C(=O)C[C@H](CSc1ccccc1)Nc1ccc(S(=O)(=O)NC(=O)c2ccc(N3CCC(C)(C)CC3)cc2)cc1[N+](=O)[O-] [(R)-3-{4-[4-(4,4-dimethylpiperidin-1-yl)benzoylsulfamoyl]-2-nitrophenylamino}-N,N-dimethyl-4-phenylsulfanylbutyramide]	2.14 µM

Target: Bcl-2-like protein 1 (Homo sapiens, UniProt Q07817)
Experiment: Activity towards mouse FL5.12 cell line transfected with Bcl-XL in presence of gelatin
In short: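 Bcl-XL-transfected murine FL5.12 (IL-3 dependent) grown in RPMI with 10% FBS and WEHI-3B conditioned medium as the IL-3 source. Switched to IL-3-depleted, FBS-free medium for 2 days. Then placed in gelatin assay medium (3.4 mg/mL bovine gelatin) or 3% FBS assay medium. Serial compound dilutions added for 24 h. Viability read by MTS or CellTiter-Glo; duplicate values per determination; EC50.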

Bcl-2-like protein 1, sequence (Q07817 whole entry): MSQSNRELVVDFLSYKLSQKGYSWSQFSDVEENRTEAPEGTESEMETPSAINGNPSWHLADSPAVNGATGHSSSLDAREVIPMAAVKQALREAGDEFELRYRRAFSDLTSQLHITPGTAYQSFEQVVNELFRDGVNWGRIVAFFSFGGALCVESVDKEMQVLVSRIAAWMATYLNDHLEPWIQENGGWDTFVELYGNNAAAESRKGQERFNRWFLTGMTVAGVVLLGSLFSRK

SMILES	EC50
COc1cc(CCCN2CCOCC2)ccc1-c1ccc(C(=O)NS(=O)(=O)c2ccc(N[C@H](CCCCN)CSc3ccccc3)c([N+](=O)[O-])c2)cc1 [4-((R)-5-amino-1-phenylsulfanylmethylpentylamino)-N-[2'-methoxy-4'-(3-morpholin-4-ylpropyl)biphenyl-4-carbonyl]-3-nitrobenzenesulfonamide]	3.05 µM
